Active and inactive are the calls of the source. The calls are words filed in the database; no cut-off is given here.
Legend:
Jurkat [1] = experiment: Cell cycle arrest in human Jurkat E6-1 cells assessed as accumulation at G0/G1 phase at 30 uM after 24 hrs by FACS flow cytometry; assay type: functional
Procedure, shortened: (§1)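 Jurkat E6 cells cultured in RPMI 1640 with 10% FBS at 37 °C, 5% CO2. Compounds serially diluted in medium, starting 50% above the M21 IC50. 4.0 × 10^5 cells were exposed for 24 h. Cells were washed with PBS, chicken red blood cells added as internal standard, and fixed in ice-cold EtOH. After 1 h on ice in PBS with 1 μg/mL DAPI, phase distribution was read by flow cytometry. DMSO-treated cells served as control.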

Jurkat [2] = experiment: Cell cycle arrest in human Jurkat E6-1 cells assessed as accumulation at S phase at 30 uM after 24 hrs by FACS flow cytometry; assay type: functional
Procedure, shortened: (§2)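 Jurkat E6 T-lymphoblasts in RPMI 1640 with 10% FBS, 37 °C, 5% CO2. […] Chicken red blood cells were added as internal standard. Cells were fixed in ice-cold EtOH and stained with 1 μg/mL DAPI on ice for 1 h before flow cytometry of phase distribution. Vehicle control was 0.5% DMSO.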

Jurkat [3] = experiment: Cell cycle arrest in human Jurkat E6-1 cells assessed as accumulation at G2/M phase at 30 uM after 24 hrs by FACS flow cytometry; assay type: functional
Procedure, shortened: (§3)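 Jurkat E6 cells grown in RPMI 1640 with 10% FBS at 37 °C, 5% CO2. Compounds were serially diluted in medium starting 50% above the M21 IC50. 4.0 × 10^5 cells were exposed for 24 h, then washed and spiked with chicken red blood cells as internal standard. Cells were fixed in ice-cold ethanol, stained with 1 μg/mL DAPI on ice for 1 h, and phase distribution was read by flow cytometry. The control was 0.5% DMSO.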

HT-29 = experiment: Cytotoxicity against human HT-29 cells after 48 hrs by SRB assay; assay type: functional, cell-based; details: HT-29, 48 h
Procedure, shortened: (§4)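 NCI sulforhodamine B protocol. Cells were grown in high-glucose DMEM with 5% FBS and seeded per well at 4 × 10^3 (HT-29), 3.5 × 10^3 (M21) or 3 × 10^3 (MCF-7), then allowed 24 h to attach. Serial dilutions from 200 μM to 780 nM final were applied in DMSO <0.5% for 48 h. Cells were fixed with cold TCA (10% final) and stained with SRB, with absorbance read at 530–568 nm. Growth inhibition was computed against day-0 plates, giving the 50% inhibitory concentration. At least two experiments in triplicate, CV <10%.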

M21 [4] = experiment: Cytotoxicity against human M21 cells after 48 hrs by SRB assay; assay type: functional, cell-based; details: M21, 48 h; procedure, shortened: as §4
MCF7 = experiment: Cytotoxicity against human MCF7 cells after 48 hrs by SRB assay; assay type: functional, cell-based; details: MCF7, 48 h; procedure, shortened: as §4
Jurkat [5] = experiment: Cell cycle arrest in human Jurkat E6-1 cells assessed as accumulation at S phase at 19 uM after 24 hrs by FACS flow cytometry; assay type: functional; procedure, shortened: as §3
Jurkat [6] = experiment: Cell cycle arrest in human Jurkat E6-1 cells assessed as accumulation at G2/M phase at 19 uM after 24 hrs by FACS flow cytometry; assay type: functional; procedure, shortened: as §3
Jurkat [7] = experiment: Cell cycle arrest in human Jurkat E6-1 cells assessed as accumulation at G0/G1 phase at 19 uM after 24 hrs by FACS flow cytometry; assay type: functional; procedure, shortened: as §1
Jurkat [8] = experiment: Cell cycle arrest in human Jurkat E6-1 cells assessed as accumulation at S phase at 23 uM after 24 hrs by FACS flow cytometry; assay type: functional; procedure, shortened: as §3
Jurkat [9] = experiment: Cell cycle arrest in human Jurkat E6-1 cells assessed as accumulation at G2/M phase at 23 uM after 24 hrs by FACS flow cytometry; assay type: functional; procedure, shortened: as §3
Jurkat [10] = experiment: Cell cycle arrest in human Jurkat E6-1 cells assessed as accumulation at G0/G1 phase at 23 uM after 24 hrs by FACS flow cytometry; assay type: functional; procedure, shortened: as §1
Jurkat [11] = experiment: Cell cycle arrest in human Jurkat E6-1 cells assessed as accumulation at G0/G1 phase at 43 uM after 24 hrs by FACS flow cytometry; assay type: functional; procedure, shortened: as §1
Jurkat [12] = experiment: Cell cycle arrest in human Jurkat E6-1 cells assessed as accumulation at S phase at 43 uM after 24 hrs by FACS flow cytometry; assay type: functional; procedure, shortened: as §2
Jurkat [13] = experiment: Cell cycle arrest in human Jurkat E6-1 cells assessed as accumulation at G2/M phase at 43 uM after 24 hrs by FACS flow cytometry; assay type: functional; procedure, shortened: as §3
Jurkat [14] = experiment: Cell cycle arrest in human Jurkat E6-1 cells assessed as accumulation at G0/G1 phase at 2.2 uM after 24 hrs by FACS flow cytometry; assay type: functional; procedure, shortened: as §1
Jurkat [15] = experiment: Cell cycle arrest in human Jurkat E6-1 cells assessed as accumulation at S phase at 2.2 uM after 24 hrs by FACS flow cytometry; assay type: functional; procedure, shortened: as §3
Jurkat [16] = experiment: Cell cycle arrest in human Jurkat E6-1 cells assessed as accumulation at G2/M phase at 2.2 uM after 24 hrs by FACS flow cytometry; assay type: functional; procedure, shortened: as §3
M21 [17] = experiment: Induction of DNA damage response in human M21 cells assessed as phosphorylation of H2AX into gammaH2AX at IC50 after 24 hrs by DAPI staining-based immunofluorescence assay; assay type: functional, cell-based
Procedure, shortened: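 M21 cells (1 × 10^5) on fibronectin-coated coverslips, grown 24 h, then exposed to agent for 24 h at 37 °C; 0.5% DMSO control. Fixed with 3.7% formaldehyde and permeabilized with 0.1% saponin/3% BSA. Probed with mouse anti-H2AX pS139 antibody for 2 h at room temperature. Nuclei counterstained with DAPI; nuclear γH2AX foci viewed by epifluorescence microscopy.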

HT-1080 = experiment: Antitumor activity against human HT1080 cells xenografted in chicken chorioallantoic membrane assessed as inhibition of tumor growth at 30 ug per egg, iv administered on day 11 measured on day 17 by CAM assay; assay type: functional
Procedure, shortened: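 HT-1080 fibrosarcoma cells (3.5 × 105/egg) were applied onto freshly exposed CAM of fertilized chicken eggs. On day 11, drug from a DMSO stock was diluted in Cremophor EL/99% ethanol/PBS (1/1/14 v/v) and 100 μL was injected into a vein under the CAM. Groups of 10–12 eggs were kept to day 17, embryos were euthanized at 4 °C for ≥4 h, and tumor wet weight was recorded.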

[18] = Toxicity in fertilized chicken embryo assessed as mortality rate at 30 ug per egg, iv administered on day 11 measured on day 17 by CAM assay; assay type: organism-based, Gallus gallus; details: in vivo, read-out: Activity
Procedure, shortened: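 Fertilized chicken eggs grafted on the CAM with HT-1080 cells (3.5 × 105/egg) received a 100 μL intravenous injection under the CAM on day 11. The drug was diluted in Cremophor EL/99% ethanol/PBS (1/1/14 v/v). Groups held 10–12 eggs and were incubated until day 17, when dead embryos and signs of toxicity were counted per group.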

Jurkat [19] = experiment: Cell cycle arrest in human Jurkat E6-1 cells assessed as accumulation at S phase at 200 uM after 24 hrs by FACS flow cytometry; assay type: functional; procedure, shortened: as §3
Jurkat [20] = experiment: Cell cycle arrest in human Jurkat E6-1 cells assessed as accumulation at G2/M phase at 200 uM after 24 hrs by FACS flow cytometry; assay type: functional; procedure, shortened: as §3
Jurkat [21] = experiment: Cell cycle arrest in human Jurkat E6-1 cells assessed as accumulation at G0/G1 phase at 200 uM after 24 hrs by FACS flow cytometry; assay type: functional; procedure, shortened: as §1
Jurkat [22] = experiment: Cell cycle arrest in human Jurkat E6-1 cells assessed as accumulation at G0/G1 phase at 74 uM after 24 hrs by FACS flow cytometry; assay type: functional; procedure, shortened: as §1
Jurkat [23] = experiment: Cell cycle arrest in human Jurkat E6-1 cells assessed as accumulation at S phase at 74 uM after 24 hrs by FACS flow cytometry; assay type: functional; procedure, shortened: as §2
Jurkat [24] = experiment: Cell cycle arrest in human Jurkat E6-1 cells assessed as accumulation at G2/M phase at 74 uM after 24 hrs by FACS flow cytometry; assay type: functional; procedure, shortened: as §3

Structure (SMILES): CCCc1ccccc1NS(=O)(=O)c1ccc(NC(=O)NCC)cc1
- Activity (Jurkat [1]): 19%
- Activity (Jurkat [2]): 35%
- Activity (Jurkat [3]): 46%
- IC50 (HT-29): 32 µM
- IC50 (M21 [4]): 41 µM
- IC50 (MCF7): 37 µM

Structure (SMILES): Cc1ccc(OS(=O)(=O)c2ccc(NC(=O)NCCCl)cc2)cc1
- Activity (Jurkat [5]): 57%
- Activity (Jurkat [6]): 11%
- IC50 (HT-29): 30 µM
- IC50 (M21 [4]): 21 µM
- IC50 (MCF7): 33 µM
- Activity (Jurkat [7]): 32%

Structure (SMILES): CN(C)c1ccc(OS(=O)(=O)c2ccc(NC(=O)NCCCl)cc2)cc1
- Activity (Jurkat [8]): 40%
- Activity (Jurkat [9]): 9%
- IC50 (HT-29): 39 µM
- IC50 (M21 [4]): 43 µM
- IC50 (MCF7): 58 µM
- Activity (Jurkat [10]): 51%

Structure (SMILES): CCNC(=O)Nc1cccc(S(=O)(=O)Nc2ccccc2CC)c1
- Activity (Jurkat [11]): 40%
- Activity (Jurkat [12]): 41%
- Activity (Jurkat [13]): 19%
- IC50 (HT-29): 15 µM
- IC50 (M21 [4]): > 100 µM
- IC50 (MCF7): 48 µM

Structure (SMILES): CCNC(=O)Nc1ccc(S(=O)(=O)Oc2ccccc2CC)cc1
- Activity (Jurkat [14]): 11%
- Activity (Jurkat [15]): 75%
- Activity (Jurkat [16]): 14%
- Activity (M21 [17]): Active
- TGI (HT-1080): 45%
- mortality at 6 days [18]: 9%
- IC50 (HT-29): 12 µM
- IC50 (M21 [4]): 2.5 µM
- IC50 (MCF7): 3.4 µM

Structure (SMILES): CCc1ccccc1NS(=O)(=O)c1ccc(NC(=O)NCCCCl)cc1
- Activity (Jurkat [19]): 39%
- Activity (Jurkat [20]): 16%
- IC50 (HT-29): > 200 µM
- IC50 (M21 [4]): > 200 µM
- IC50 (MCF7): > 200 µM
- Activity (Jurkat [21]): 45%

Structure (SMILES): CCc1ccccc1NS(=O)(=O)c1cccc(NC(=O)NCCCCl)c1
- Activity (Jurkat [19]): 35%
- Activity (Jurkat [20]): 15%
- IC50 (HT-29): 96 µM
- IC50 (M21 [4]): > 200 µM
- IC50 (MCF7): 43 µM
- Activity (Jurkat [21]): 50%

Structure (SMILES): CCCc1ccccc1OS(=O)(=O)c1cccc(NC(=O)NCC)c1
- Activity (Jurkat [8]): 44%
- Activity (Jurkat [9]): 10%
- IC50 (M21 [4]): 25 µM
- Activity (Jurkat [10]): 46%

Structure (SMILES): CCNC(=O)Nc1cccc(S(=O)(=O)Nc2ccccc2C)c1
- Activity (Jurkat [22]): 46%
- Activity (Jurkat [23]): 34%
- Activity (Jurkat [24]): 20%
- IC50 (HT-29): 102 µM
- IC50 (M21 [4]): 131 µM
- IC50 (MCF7): 108 µM
